The values that follow come from ChEMBL document CHEMBL4052795, “Synthesis and evaluation of modified chalcone based p53 stabilizing agents” (2017).

As a reminder, the inhibition is the change of the read-out against control, counted positive when it falls. Usually GI50 stands for the concentration giving 50% growth inhibition.

The source made the active and inactive calls. The calls are words filed in the database; no cut-off is given here.

In assay [1] the test system is HCT-116. Kind of assay: Antiproliferative activity against human HCT116 cells at 25 uM after 3 days by SRB assay relative to control. The format is functional. Particulars: HCT-116, 72 h.
The test system of the next assay is CAL-51. Briefly: Antiproliferative activity against human CAL51 cells assessed as growth inhibition after 3 days by SRB assay. The format is functional. Particulars: CAL-51, 72 h. The essentials: (§1)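 Cells treated in duplicate in 96-well format with three-fold serial dilutions from 50 µM; DMSO solvent control, Nutlin-3 positive control. Sulforhodamine B staining after 3 days; GI50 derived from dilution series.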
On the technique in general: The SRB assay estimates cell density from bound dye.

For assay [2], the system named is HCT-116. Briefly: Antiproliferative activity against human HCT116 cells assessed as growth inhibition after 3 days by SRB assay. The format is functional. Particulars: HCT-116, 72 h. The essentials: as §1
For assay [3], the system named is HCT-116. Kind of assay: Antiproliferative activity against human HCT116 cells at 50 uM after 3 days by SRB assay relative to control. Particulars: HCT-116, 72 h. The assay is classed as functional.
The target of assay [4] is Cellular tumor antigen p53 (Homo sapiens) (UniProt P04637). Kind of assay: Induction of p53 stabilization in human HCT116 cells assessed as increase in p53 expression levels at 6.25 to 25 uM after 4 hrs by immunoblot analysis. The assay is classed as cell-based. Put shortly: (§2)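 HCT116 treated with 6.25, 12.5 or 25 µM for 4 or 8 h; 10 µM Nutlin-3 positive control, DMSO solvent control. Lysates immunoblotted for p53 and GAPDH; band densities quantified, p53 normalized to GAPDH and expressed as fold change versus DMSO.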

Assay [5] has the same target. Briefly: Induction of p53 stabilization in human HCT116 cells assessed as increase in p53 expression levels at 6.25 to 25 uM after 8 hrs by immunoblot analysis. The assay is classed as cell-based. Put shortly:
as §2
(A western blot detects proteins with antibodies after separation by electrophoresis.)

The target is the same in assay [6]. Briefly: Induction of p53 stabilization in human HCT116 cells assessed as ratio of p53 expression levels to GAPDH expression levels at 12.5 uM after 8 hrs by immunoblot analysis. The format is cell-based. Put shortly: as §2
Assay [7] shares this target. Kind of assay: Induction of p53 stabilization in human HCT116 cells assessed as ratio of p53 expression levels to GAPDH expression levels after 4 hrs by immunoblot analysis. The format is cell-based. Put shortly: as §2
Assay [8] shares this target. Briefly: Induction of p53 stabilization in human HCT116 cells assessed as ratio of p53 expression levels to GAPDH expression levels at 25 uM after 8 hrs by immunoblot analysis. The format is cell-based. Put shortly: as §2
Assay [9] has the same target. Briefly: Induction of p53 stabilization in human HCT116 cells assessed as ratio of p53 expression levels to GAPDH expression levels at 25 uM after 4 hrs by immunoblot analysis. The format is cell-based. The essentials:
as §2

For assay [10] the target is unchanged. Kind of assay: Induction of p53 stabilization in human HCT116 cells assessed as ratio of p53 expression levels to GAPDH expression levels at 12.5 uM after 4 hrs by immunoblot analysis. The format is cell-based. Put shortly:
as §2

Assay [11] has the same target. Briefly: Induction of p53 stabilization in human HCT116 cells assessed as ratio of p53 expression levels to GAPDH expression levels at 6.25 uM after 8 hrs by immunoblot analysis. The assay is classed as cell-based. Put shortly:
as §2

Assay [12] shares this target. Kind of assay: Induction of p53 stabilization in human HCT116 cells assessed as ratio of p53 expression levels to GAPDH expression levels after 8 hrs by immunoblot analysis. The assay is classed as cell-based. The essentials: as §2
The target is the same in assay [13]. Kind of assay: Induction of p53 stabilization in human HCT116 cells assessed as ratio of p53 expression levels to GAPDH expression levels at 6.25 uM after 4 hrs by immunoblot analysis. The assay is classed as cell-based. The essentials: as §2
Assay [14] shares this target. Briefly: Induction of p53 stabilization in human HCT116 cells assessed as increase in p53 expression levels at 12.5 uM measured up to 90 mins in presence of varying concentrations of cycloheximide by immunoblot analysis. The format is cell-based. The essentials: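 Cycloheximide chase in HCT116: cells given cycloheximide with or without 12.5 µM compound, samples collected at timed points; immunoblot for p53 and alpha-tubulin, p53 normalized to alpha-tubulin.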

Sequence of Cellular tumor antigen p53 (Homo sapiens) (P04637 whole entry, looked up): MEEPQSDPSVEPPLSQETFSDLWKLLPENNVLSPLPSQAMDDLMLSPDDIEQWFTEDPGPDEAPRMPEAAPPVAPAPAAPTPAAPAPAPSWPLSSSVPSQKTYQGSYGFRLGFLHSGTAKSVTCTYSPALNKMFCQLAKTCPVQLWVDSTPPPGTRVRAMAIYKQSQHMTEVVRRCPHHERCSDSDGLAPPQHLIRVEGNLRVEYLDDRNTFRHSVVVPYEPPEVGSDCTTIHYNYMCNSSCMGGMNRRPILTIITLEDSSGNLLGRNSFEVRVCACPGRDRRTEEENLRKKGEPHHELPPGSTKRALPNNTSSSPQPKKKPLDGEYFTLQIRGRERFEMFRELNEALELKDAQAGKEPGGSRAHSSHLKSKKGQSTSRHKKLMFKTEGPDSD

`COc1ccc(C(=O)/C=C/c2ccccc2)cc1` [4'-METHOXYCHALCONE] had an inhibition at 25 µM in the assay on HCT-116 [1] of 99.7%. The 50% growth inhibitory concentration (GI50) in the assay with CAL-51 came to 3.33 µM; in the assay with HCT-116 [2], 3.57 µM. Moreover, in the assay with HCT-116 [3], at 50 µM the inhibition was 98.2%.

As to `COc1ccc(C2=N[C@H](c3ccc(Cl)cc3)[C@H](c3ccc(Cl)cc3)N2C(=O)N2CCNC(=O)C2)c(OC(C)C)c1`, the GI50 with HCT-116 [2] was 1.52 µM.

Take `O=C(/C=C/c1ccccc1)c1ccc(OCc2ccccc2)cc1`: at 25 µM the inhibition in the assay on HCT-116 [1] was 24.3%. The concentration for 50% growth inhibition (GI50) with CAL-51 is 28.9 µM; in the assay with HCT-116 [2] it was above 50 µM. 50 µM produced 33.8% inhibition in the assay on HCT-116 [3].

`O=C(/C=C/c1ccc(Cl)cc1)c1ccc(OCc2ccccc2)cc1`: testing at 25 µM in the assay with HCT-116 [1] gave an inhibition of 0.3%. The 50% growth inhibitory concentration (GI50) in the assay on CAL-51 and in the assay on HCT-116 [2] was above 50 µM throughout.

On to `COc1cccc(/C=C/C(=O)c2ccc(OCc3ccccc3)cc2)c1`, for which, in the assay with HCT-116 [1], 25 µM produced 35.4% inhibition. The results for the 50% growth inhibitory concentration (GI50) with CAL-51 and in the assay with HCT-116 [2] were 13.7 µM and 35.4 µM, respectively. Also, in the assay on HCT-116 [3], the inhibition at 50 µM is 76%.

Consider `COc1ccc(CCC(=O)c2ccccc2)cc1`, for which the result in assay [4] and in assay [5] was inactive. For the same compound, the concentration for 50% growth inhibition (GI50) in the assay with HCT-116 [2] was above 100 µM.

In turn, `Cc1ccc(COc2ccc(C(=O)/C=C/c3ccc(Cl)cc3)cc2)cc1` had an inhibition at 25 µM with HCT-116 [1] of 12.3%. Moreover, the 50% growth inhibitory concentration (GI50) in the assay on CAL-51 and with HCT-116 [2] was above 50 µM throughout. Also, 50 µM produced 16.9% inhibition with HCT-116 [3].

As for `Cc1ccc(COc2ccc(C(=O)/C=C/c3ccc(F)cc3)cc2)cc1`, the concentration for 50% growth inhibition (GI50) in the assay with CAL-51 and in the assay with HCT-116 [2] was above 50 µM throughout. This compound also displayed an inhibition at 50 µM in the assay with HCT-116 [3] of 15.4%.

Turning to `O=C(/C=C/c1ccccc1Cl)c1ccc(OCc2ccccc2)cc1`, in the assay on HCT-116 [1], the inhibition at 25 µM was 54.5%. Further, the GI50 was found to be 7.1 µM in the assay on CAL-51 and 14.9 µM in the assay with HCT-116 [2]. Also, the inhibition at 50 µM in the assay with HCT-116 [3] was determined as 99.7%.

In turn, `COc1cc(/C=C/C(=O)c2ccccc2)cc(OC)c1OC` gave an inhibition at 25 µM in the assay on HCT-116 [1] of 99.4%. The concentration for 50% growth inhibition (GI50) is 0.78 µM in the assay on CAL-51 and 0.473 µM with HCT-116 [2]. This compound registered an inhibition at 50 µM in the assay with HCT-116 [3] of 99.7%.

As to `O=C(/C=C/c1ccc(OCc2ccccc2)cc1)c1ccccc1`, the inhibition at 25 µM with HCT-116 [1] came out at 52.3%. In addition, the 50% growth inhibitory concentration (GI50) in the assay on CAL-51 was 24.7 µM; in the assay with HCT-116 [2], above 50 µM. In addition, the inhibition at 50 µM in the assay on HCT-116 [3] was found to be 49.5%.

`O=C(/C=C/c1ccccc1[N+](=O)[O-])c1ccccc1` gave an inhibition at 25 µM with HCT-116 [1] of 100%. The concentration for 50% growth inhibition (GI50) stood at 2.59 µM with CAL-51 and 7.69 µM in the assay with HCT-116 [2]. This compound also came in with an inhibition at 50 µM in the assay with HCT-116 [3] of 100%.

Compound `O=C(/C=C/c1ccc([N+](=O)[O-])cc1)c1ccccc1` had an inhibition at 25 µM with HCT-116 [1] of 99.7%. Also, the concentration for 50% growth inhibition (GI50) came out at 1.21 µM with CAL-51 and 3.13 µM in the assay with HCT-116 [2]. The same compound registered an inhibition at 50 µM in the assay with HCT-116 [3] of 100%.

`O=C(/C=C/c1ccc(F)cc1)c1ccc(OCc2ccccc2)cc1`: the GI50 in the assay with CAL-51 and in the assay with HCT-116 [2] was above 50 µM each time.

`O=C(/C=C/c1cccc([N+](=O)[O-])c1)c1ccccc1`: in the assay with HCT-116 [1], at 25 µM the inhibition was 100%. The GI50 in the assay with CAL-51 is 1.08 µM; with HCT-116 [2], 4.47 µM. Further, 50 µM produced 99.7% inhibition in the assay with HCT-116 [3].

For `COc1ccc(/C=C/C(=O)c2ccccc2)cc1` [4-METHOXY CHALCONE], the Ratio in assay [6] came to 1.2; in assay [8] it was 1.7; in [9] it was 1.53; in assay [10], 1.41; in assay [11] it was 1.34; in assay [13], 1.11. Also, the Activity entry in assay [7] and in assay [12] was “Dose-dependent effect” throughout. In the assay on HCT-116 [1], this compound showed an inhibition at 25 µM of 100%. Further, the figures for the GI50 with CAL-51 and with HCT-116 [2] were 2.69 µM and 3.86 µM, respectively. In addition, the outcome in assay [14] was Active. In addition, the inhibition at 50 µM in the assay on HCT-116 [3] was determined as 99.7%.

On to `O=C(/C=C/c1ccc(Cl)cc1)c1ccccc1` [4-CHLORO CHALCONE], for which the Ratio was 1.15 in [6]; 1.76 in assay [8]; 3.62 in assay [9]; 3.1 in assay [10]; 1.38 in [11]; 1.24 in assay [13]. Besides, the Activity entry in assay [7] and in assay [12] was “Dose-dependent effect” throughout. In the assay with HCT-116 [1], this compound returned an inhibition at 25 µM of 97.5%. Besides, the GI50 with CAL-51 turned out to be 5.85 µM; with HCT-116 [2] it was 16.5 µM. This compound gave an inhibition at 50 µM in the assay with HCT-116 [3] of 100%.

As for `Cc1ccc(COc2ccc(C(=O)/C=C/c3ccccc3)cc2)cc1`, the inhibition at 25 µM in the assay on HCT-116 [1] came to 4%. Moreover, the concentration for 50% growth inhibition (GI50) in the assay with CAL-51 was 43.2 µM; in the assay with HCT-116 [2] it was above 50 µM.

Regarding `COc1ccc(/C=C/C(=O)c2ccc(OCc3ccccc3)cc2)cc1`, 25 µM produced 9.5% inhibition in the assay on HCT-116 [1]. For the same compound, the GI50 with CAL-51 was above 50 µM; with HCT-116 [2], 36.9 µM. This compound also registered an inhibition at 50 µM in the assay with HCT-116 [3] of 13.2%.

The compound `O=C(/C=C/c1ccccc1)c1ccccc1` [CHALCONE] displayed an inhibition at 25 µM with HCT-116 [1] of 100%. Besides, the figures for the GI50 in the assay with CAL-51 and with HCT-116 [2] were 1.85 µM and 3.96 µM, respectively. Further, in the assay on HCT-116 [3], the inhibition at 50 µM stood at 97.5%.
